# Screening data: PubChem, The Scripps Research Institute Molecular Screening Center
# PLC-gamma1 inh = PLC-gamma1 (human) inhibition, primary screen; P19174; inhibition, % at 12.2 µM; 370,000 compounds, 0.84% hits; purified PLC-gamma1, fluorogenic substrate, fluorescence
# ASAP1 GAP inh = inhibitors of human ASAP1 ArfGAP activity; Q9ULH1; 360,000 compounds, 0.19% hits; inhibition, % at 16.5 µM; ASAP1-stimulated ARF1 GTP hydrolysis, GDP FP detection; in the data active = inhibition above about 25%;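 note: 0% = vehicle with enzyme and substrate and 100% = no enzyme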
# Target sequence (Q9ULH1 325-724 limits assumed): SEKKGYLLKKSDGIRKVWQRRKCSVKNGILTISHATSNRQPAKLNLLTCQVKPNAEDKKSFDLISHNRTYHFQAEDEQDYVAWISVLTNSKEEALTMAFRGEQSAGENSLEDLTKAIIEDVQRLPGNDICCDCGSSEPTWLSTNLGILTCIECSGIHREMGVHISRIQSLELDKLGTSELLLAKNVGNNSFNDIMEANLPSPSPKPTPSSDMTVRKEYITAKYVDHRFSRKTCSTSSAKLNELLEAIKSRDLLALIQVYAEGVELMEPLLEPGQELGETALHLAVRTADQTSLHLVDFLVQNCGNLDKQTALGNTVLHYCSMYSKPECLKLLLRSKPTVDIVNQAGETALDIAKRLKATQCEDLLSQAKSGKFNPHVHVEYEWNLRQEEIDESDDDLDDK
# PLC-beta3 inh = inhibitors of human phospholipase C beta3 | Q01970 | Purified PLC-beta3, fluorogenic substrate, fluorescence | inhibition, % at 12.2 µM | 370,000 compounds, 0.18% hits | AID 720704; in the data active = inhibition above about 11%;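 note: 0% = median of compound wells on plate and 100% = full blocker control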
# sPLA2-III inh = Inhibits HGIII-sPLA2 liposome hydrolysis, primary screen; Q9NZ20; QFRET BODIPY PC-A2 liposome hydrolysis, fluorescence; inhibition, % at 12.2 µM; 370,000 compounds, 0.56% hits; AID 743126;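 active = inhibition above mean plus 3 SD of compounds lying within the high and low control bounds, cut at about 19% in these data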;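 note: 0% = median of test compound wells and 100% = no enzyme DMSO wells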
# ARFGAP1 inh = inhibitors of rat ARFGAP1; Q62848; Arfgap1-stimulated ARF1 GTP hydrolysis, GDP FP detection; inhibition, % at 16.5 µM; 360,000 compounds, 0.26% hits;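 active = inhibition above a per-plate limit, mean inhibition of low control wells plus 3 SD, cut at about 25% in these data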;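 note: 0% = DMSO wells with enzyme and 100% = wells lacking Arfgap1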
# Target sequence (Q62848 1-136 limits assumed): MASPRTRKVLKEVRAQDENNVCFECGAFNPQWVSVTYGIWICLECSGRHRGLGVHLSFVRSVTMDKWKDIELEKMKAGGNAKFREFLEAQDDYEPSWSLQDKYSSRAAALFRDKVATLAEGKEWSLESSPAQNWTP
#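 System: truncated rat Arfgap1 GAP domain / Benchmarks: high control wells lacking Arfgap1, low control full reaction with DMSO / Times: compound-enzyme preincubation 20 min, reaction 120 min, detection 60 min, 25 °C / Repeats: one replicate per compound / Also added: human ARF1(Δ1-17)-GTP substrate / Measured by: Tracer-displacement fluorescence polarization with EDTA stop, 620/688 nm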
# PLCg1 ctr = counter-screen for PLC-beta3 inhibitors: inhibitors of human PLC-gamma1; shares compounds with PLC-gamma1 inh; purified PLC-gamma1, fluorogenic substrate, fluorescence; inhibition, % at 12.3 µM; 3,300 compounds, 3.1% hits; AID 743258
# PLCb3 confirm = human PLC-beta3 inhibition, confirmation | shares compounds with PLC-gamma1 inh | purified PLC-beta3, fluorogenic substrate fluorescence | inhibition, % at 12.3 µM | 3,300 compounds, 1% hits; in the data active = inhibition above about 11%
# * marks the source's active call; other numbers are inactive results; i = inactive; / = no result given. Hits are enriched below; roughly 1.9% of the tested compounds scored in any of these assays. Cut-off read from the data, not from the text of the source, unless noted: active = inhibition above about 9.5%; inactive = the rest.
SMILES,PLC-gamma1 inh,ASAP1 GAP inh,PLC-beta3 inh,sPLA2-III inh,ARFGAP1 inh,PLCg1 ctr,PLCb3 confirm
Cc1nc([N+](=O)[O-])c(Br)n1CC(=O)c1ccc(Cl)cc1,9.7*,-4,1,-12,17,2,0
CCCNC(=O)C1(C)CCCN(C(=O)CN2C(=O)c3ccccc3C2=O)C1 (stereo not given),10*,8,-6,10,-7,-3,1
CCOC(=O)c1c(S(=O)(=O)N(C)C2CCCCC2)c(C)n(C)c1C,9.9*,-14,1,6,-6,-4,0
O=C(Nc1ccc(N=Nc2ccccc2)cc1)c1cccc(Cl)c1,12*,7,8,3,-3,2,3
COc1ccccc1C(=O)Nc1ccccc1N1CCN(S(C)(=O)=O)CC1,11*,25,8,2,4,9,3
COCCCNC(=O)C1CC(=O)N(CCc2ccc(OC)c(OC)c2)C1 (stereo not given),14*,7,3,13,-3,2,0
O=C(c1c(F)cccc1F)N1CCN(c2ccccc2F)CC1,5,3,16*,-2,0,-3,-1
Cc1ccccc1NC(=O)c1cccc(C(=O)Nc2ccccc2C)c1,12*,-5,3,3,4,-1,2
Cc1ccccc1Nc1n[nH]c(C)c1[N+](=O)[O-],9,3,3,-4,3,/,/
O=S1(=O)c2c(cccc2N2CCC[C@H]2CO)OCCCN1C1CC1,-1,/,0,4,/,/,/
O=C(c1ccccc1)N1CCN(C(=O)c2ccc(OC(F)(F)F)cc2)CC1,3,-7,12*,5,-4,-5,-1
CCCCS(=O)(=O)NCC1CCN(C(=O)C(=O)c2cc3ccccc3o2)CC1,-4,-8,0,-1,3,/,/
COC(=O)C1CCN(C(=O)CSc2nc3nc(C)cc(C)n3n2)CC1,0,5,1,2,11,/,/
O=C(O)c1ccccc1/C=N/NC(=S)NC1CCCCC1,11*,11,7,4,-4,-9,-4
CC1CC(C)CN(C(=O)/C(=C\c2ccccc2)c2ccccc2)C1 (stereo not given),1,-12,-1,8,0,/,/
COC(=O)C1=C(C)N(Cc2cccc(C(F)(F)F)c2)C(=NCC2CC2)NC1c1cccc(C(F)(F)F)c1 (stereo not given),2,-2,7,0,2,/,/
COC(=O)[C@H]1C[C@@]2(N3CCCCC3)c3ccccc3N(C(=O)OC(C)(C)C)[C@H]2N1C(=O)OC(C)(C)C,3,/,7,15,/,/,/
O=C(c1cc(COc2ccc(-n3cncn3)cc2)on1)N1CCCC1,14*,12,-2,8,3,1,2
CCCC(=O)N1CCC[C@]2(CC[C@@H](CCC(C)=O)O2)C1,0,/,0,4,/,/,/
CCOC(=O)N1CCN(C(=O)C[C@@H]2C(=O)N3CCCC4=C3[C@@]2(C(=O)OCC)CCC4)CC1,1,/,4,-1,/,/,/
CCOC(=O)c1ccc(NC(=O)c2nc[nH]c2C(=O)NC2CCN(C(=O)OC(C)(C)C)CC2)cc1,11*,-7,6,12,7,-8,-4
Cn1c(SCC(=O)N2CCOCC2)nnc1-c1ccccc1,9,-6,12*,-2,-1,-4,-2
COC(=O)C[C@H]1CC[C@@H]2[C@@H](COc3ccc(NC(=O)Nc4ccccc4OC)cc3C(=O)N2C)O1,1,/,3,-4,/,/,/
CCOc1cc(CNCCO)c(Cl)cc1OCC(=O)NCCc1ccccc1,4,-9,12*,7,6,-6,-2
CC1CCN(C(=S)Nc2ccc(SC(F)F)cc2)CC1,11*,6,4,19,-8,-1,-5
SMILES,PLC-gamma1 inh,ASAP1 GAP inh,PLC-beta3 inh,sPLA2-III inh,ARFGAP1 inh,PLCg1 ctr,PLCb3 confirm
CC1=NN(c2ccc(Cl)cc2)C(=O)C1,13*,-5,8,7,22,-6,-3
CCOC(CNC(=O)Cn1nc(C)c2ccccc21)OCC,9.9*,-11,1,1,1,-2,2
COc1ccc(-c2cccc3[nH]c4c(c23)CCN2C(=O)[C@H]3[C@H](C)ON(C)[C@H]3C[C@@H]42)cc1,i,13,i,-13,9,/,/
CC1CCCCN1C(=O)C(Cc1ccccc1)N1C(=O)C2CCCCC2C1=O (stereo not given),11*,0,11*,-1,-4,-3,-3
Cc1ccc(S(=O)(=O)NCC2CN(S(=O)(=O)c3ccc(C)cc3)c3ccccc3C(=O)N2c2ccc(F)cc2)cc1 (stereo not given),6,/,6,-26,/,/,/
CCOc1ccc(-n2c(SCC(=O)Nc3ccc(S(=O)(=O)Nc4cc(C)nc(C)n4)cc3)nnc2-c2ccco2)cc1,-1,/,3,-36,/,/,/
N#CCC(C(=O)c1cccnc1)c1ccccc1 (stereo not given),1,-3,11*,-1,-10,0,-6
Cc1ccc(/C=N/Nc2nncn2N)cc1,11*,15,2,-4,3,-15,-9
Cc1c(C)c(C)c(S(=O)(=O)N2CCSCC2)c(C)c1C,4,4,-3,3,-2,/,/
O=C(N=C1N(Cc2ccccc2)C[C@]2(C=C3CCCCC3n3c(=O)n(-c4ccccc4)c(=O)n32)N1C(=O)OCc1ccccc1)c1ccccc1 (stereo not given in full),-1,/,2,7,/,/,/
COc1ccc(-c2cc(C(F)F)n3ncc(C(=O)N4CCc5ccccc54)c3n2)cc1,-9,12,-6,9,-1,/,/
CC(C)NC(=O)c1cc2cc([N+](=O)[O-])ccc2s1,14*,5,12*,7,-6,-3,4
Nc1ncnc2c1ncn2[C@@H]1O[C@H](C(=O)N[C@@H](CCc2ccccc2)C(=O)N2CCN(CC(=O)N3CCCC3)CC2)[C@@H](O)[C@H]1O,1,-12,1,7,-5,/,/
CC(=O)N1CCN(C(=O)c2ccc(Oc3ccccc3)cc2)CC1,5,-7,3,5,-5,/,/
Cc1cc(C)c(C#N)c(OCC2CCCO2)n1 (stereo not given),5,-5,11*,6,4,-7,-1
O=C(c1ccc(N2CCC3(CC2)OCCO3)c([N+](=O)[O-])c1)N1CCOCC1,2,0,0,-4,7,/,/
Cc1cccc(CN2CCN(CC(=O)NCc3ccc(F)cc3)C2=O)c1,11*,6,8,0,-24,-6,-6
CN(C)Cc1ccccc1Sc1ccc2c(c1)CCCC2,3,-2,5,-4,-4,/,/
CC1OC(Nc2ccc(N=Nc3ccccc3)cc2)C(O)C(O)C1O (stereo not given),5,6,2,9,1,/,/
